{"source": "paper PMC4062594", "about": "(Nature chemical biology, 2014)", "key": {"[1]": {"biological_target": "T1, PTP1B (Homo sapiens, UniProt P18031)", "T1 sequence (P18031 1-435)": "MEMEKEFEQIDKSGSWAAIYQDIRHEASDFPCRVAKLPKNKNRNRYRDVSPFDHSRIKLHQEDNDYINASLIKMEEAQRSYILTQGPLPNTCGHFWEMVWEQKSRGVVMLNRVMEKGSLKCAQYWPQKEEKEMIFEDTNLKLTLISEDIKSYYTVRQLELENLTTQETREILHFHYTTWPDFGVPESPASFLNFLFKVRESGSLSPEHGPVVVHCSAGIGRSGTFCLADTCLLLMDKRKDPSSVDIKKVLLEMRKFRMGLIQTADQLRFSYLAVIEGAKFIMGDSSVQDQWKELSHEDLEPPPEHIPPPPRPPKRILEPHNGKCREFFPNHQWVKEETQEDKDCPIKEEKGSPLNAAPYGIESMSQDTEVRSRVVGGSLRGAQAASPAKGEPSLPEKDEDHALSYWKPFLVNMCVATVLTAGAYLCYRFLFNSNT", "assay": "PTP assay with DiFMUP, MSI-1459 versus MSI-1436", "assay_type": "biochemical", "conditions": "DiFMUP 10 uM, compound 0-10 μM"}, "[2]": {"biological_target": "T2, PTP1B in tumor lysates from NDL2 mice (Mus musculus, UniProt P35821)", "T2 sequence (P35821 1-432)": "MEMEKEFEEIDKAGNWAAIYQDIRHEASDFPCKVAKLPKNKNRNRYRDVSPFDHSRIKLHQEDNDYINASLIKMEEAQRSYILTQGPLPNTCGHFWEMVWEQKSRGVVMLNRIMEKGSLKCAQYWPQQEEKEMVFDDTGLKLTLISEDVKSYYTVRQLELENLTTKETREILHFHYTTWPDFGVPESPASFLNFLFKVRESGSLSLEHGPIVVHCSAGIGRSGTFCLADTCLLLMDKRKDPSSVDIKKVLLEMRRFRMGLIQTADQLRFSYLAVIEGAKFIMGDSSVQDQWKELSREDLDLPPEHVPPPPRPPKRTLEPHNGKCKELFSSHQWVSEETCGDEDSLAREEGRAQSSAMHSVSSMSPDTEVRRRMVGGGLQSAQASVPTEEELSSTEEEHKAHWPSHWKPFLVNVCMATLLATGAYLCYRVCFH", "assay": "Binding assay with bead-immobilized compound in tumor lysates", "conditions": "confirmed by immunoblotting", "in_short": "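Test compound was coupled through its primary amine to NHS-activated magnetic beads (1 mM, 100 mM triethylamine, 8 h, 4°C), and free NHS groups were blocked with 0.8 M aminoethanol. Beads were incubated with 0–1 mg NDL2 tumour lysate protein and washed. Bound protein was eluted by heat in SDS sample buffer, run on 10% SDS-PAGE and identified by immunoblotting. Beads carrying a related amine compound served as negative control.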"}}, "note": "“Also recorded” adds a separate entry of the source."}
{"substance": "3β-spermine, 5α, cholenic acid methyl ester [MSI-1459]", "values": [{"measurement": "inhibition of PTP1B", "setting": "[1]", "value": "does not inhibit PTP1B; also recorded: poor inhibitory potency"}, {"measurement": "retention of 50 kDa band (PTP1B) by compound beads", "setting": "[2]", "value": "not bound"}]}
